Results gathered from unrelated publications.
pKi: −log10 of the molar value.
OPRK1: Kappa-type opioid receptor (OPRK1, Homo sapiens, UniProt P41145)

C[C@H]1[C@H]2Cc3ccc(O)cc3[C@]1(C)CCN2CC1CC1
pKi (Kappa-type opioid receptor (OPRK1, Homo sapiens, UniProt P41145, I135L); cell-free assay): 8.53

CCCC[C@@H](NC(=O)[C@@H](N)Cc1ccc(O)cc1)C(=O)NCC(=O)N[C@@H](Cc1ccc(F)cc1)C(=O)N(C)CCC[C@@]1(c2ccc(F)cc2)OCc2cc(C#N)ccc21
pKi (OPRK1; cell-free assay): 7.17

CC(=O)Nc1ccccc1-c1cnc2c(c1)C[C@@]1(OCCCc3ccccc3)[C@H]3Cc4ccc(O)c5c4[C@@]1(CCN3CC1CC1)[C@H]2O5
pKi (OPRK1; cell-free assay): 7.87

CC[C@H](C)[C@H](NC(=O)[C@H](CCCNC(=N)N)NC(=O)[C@H](CC(C)C)NC(=O)[C@@H](N)Cc1ccccc1)C(=O)N[C@@H](CCCNC(=N)N)C(=O)N1CCC[C@H]1C(=O)N[C@@H](CCCCN)C(=O)O
pKi (OPRK1; ligand displacement, radioligand): < 5.00

Fc1ccccc1CC(c1ccccc1)N1CCCC1 (centres unmarked)
pKi (OPRK1; ligand displacement, radioligand): 6.19

Cc1ccc(Cc2ccc3c(c2)CN(C(=O)[C@@H](N)Cc2c(C)cc(O)cc2C)CC3)cc1
pKi (OPRK1; ligand displacement, radioligand; cell membranes): 6.63

Oc1ccc2c3c1O[C@H]1c4ncc(-c5ccccc5)cc4C[C@@]4(OCCCc5cccnc5)[C@@H](C2)N(CC2CC2)CC[C@]314
pKi (OPRK1; cell-free assay): 8.28

COc1ccsc1CNCC[C@@]1(c2ccccn2)CCOC2(CCCC2)C1
pKi (OPRK1; cell-free assay): 5.57

Cc1cc(O)cc(C)c1C[C@H](N)C(=O)N1CCc2ccc(Cc3ccccc3N)cc2C1
pKi (OPRK1; ligand displacement, radioligand; cell membranes): 7.60

C[C@@H](NC(=O)[C@@H](N)Cc1ccc(O)cc1)C(=O)NCC(=O)N[C@@H](Cc1ccccc1)C(=O)N(C)CCC[C@@]1(c2ccc(F)cc2)OCc2cc(C#N)ccc21
pKi (OPRK1; cell-free assay): 7.07

Cc1cc(O)cc(C)c1C[C@H](N)C(=O)N1CCc2ccc(Cc3ccccc3[N+](=O)[O-])cc2C1
pKi (OPRK1; ligand displacement, radioligand; cell membranes): 8.59

CN[C@]1(c2ccccc2Cl)CCCCC1=O
pKi (OPRK1; ligand displacement, radioligand): 5.07

C[C@@H](NC(=O)[C@@H](N)Cc1ccc(O)cc1)C(=O)NCC(=O)N[C@@H](Cc1ccc(Cl)cc1)C(=O)N(C)CCC[C@@]1(c2ccc(F)cc2)OCc2cc(C#N)ccc21
pKi (OPRK1; cell-free assay): 7.37

Cc1cc(O)cc(C)c1C[C@H](N)C(=O)N1CCc2ccc(Cc3ccc([N+](=O)[O-])cc3)cc2C1
pKi (OPRK1; ligand displacement, radioligand; cell membranes): 7.66
